# hIAP block – human IAP inhibitors, primary screen, biochemical, luminescence, uHTS; 330,000 compounds, 0.12% hits; Intestinal-type alkaline phosphatase (Homo sapiens), P09923; purified IAP, CDP-Star luminescence, 30 min; inhibition, % at 10 µM;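 active = inhibition reaching a set limit with compound at 10 µM in the primary screen, cut at about 35% in these data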;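 also: plate controls were DMSO wells with enzyme for no effect and no-enzyme buffer wells for full effect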
# Target sequence (P09923 whole entry, looked up): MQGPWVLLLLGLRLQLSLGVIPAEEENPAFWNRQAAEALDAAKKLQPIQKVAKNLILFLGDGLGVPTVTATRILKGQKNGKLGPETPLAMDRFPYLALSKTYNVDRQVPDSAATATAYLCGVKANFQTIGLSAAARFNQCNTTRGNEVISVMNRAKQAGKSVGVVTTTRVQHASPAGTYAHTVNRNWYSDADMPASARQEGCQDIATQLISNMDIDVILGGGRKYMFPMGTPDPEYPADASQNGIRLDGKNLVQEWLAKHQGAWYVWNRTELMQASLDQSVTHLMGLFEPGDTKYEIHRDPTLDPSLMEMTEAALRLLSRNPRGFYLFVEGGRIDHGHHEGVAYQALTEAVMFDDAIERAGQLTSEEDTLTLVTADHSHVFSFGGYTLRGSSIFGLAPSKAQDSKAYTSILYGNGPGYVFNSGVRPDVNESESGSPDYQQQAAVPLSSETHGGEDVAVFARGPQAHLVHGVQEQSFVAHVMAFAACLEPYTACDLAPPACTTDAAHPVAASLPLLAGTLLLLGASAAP
# bIAP inhibitor – bovine intestinal alkaline phosphatase inhibitors, primary screen, selectivity assay for TNAP inhibitor project, biochemical, bovine IAP, CDP-star luminescence; inhibition, % at 20 µM; 190,000 tested, under 10 active; purified bovine IAP, 30 min;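 active = over 50% inhibition of intestinal alkaline phosphatase at 20 µM in the single-dose screen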
#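 test system = bovine IAP enzyme | medium = DEA buffer 100 mM, pH 9.8, with MgCl2 1.0 mM, ZnCl2 0.02 mM | detection = luminescence | dosing = single compound dose of 20 µM, 2% DMSO final | incubation = 30 min reaction at room temperature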
# mIAP activ – activators of mouse IAP, primary screen, biochemical, luminescence, uHTS. intestinal alkaline phosphatase [Mus musculus]. muIAP, CDP-Star luminescence, 30 min; stronger effect = higher value; 1 = vehicle-only enzyme signal, 0 = enzyme-free wells. activation factor at 10 µM. 330,000 compounds, 0.24% hits;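 active = activation factor of at least 2 at 20 µM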
#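 also added = chemiluminescent substrate CDP-Star | test system = mouse IAP enzyme | signal = chemiluminescence readout | compound = DMSO-dissolved test compounds | incubation = 30 min at room temperature | benchmarks = DMSO wells, no-enzyme wells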
# mIAP inh – inhibitors of mouse IAP, primary screen, biochemical, luminescence, uHTS. purified mouse IAP, CDP-Star luminescence, 30 min. inhibition, % at 10 µM. 330,000 compounds, 0.2% hits;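 active = inhibition of at least 40% at 10 µM in the primary screen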;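 also: plate controls were DMSO with enzyme for no effect and no enzyme wells for full effect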
# bIAP act – bovine intestinal alkaline phosphatase activators, primary screen, biochemical, bovine IAP, CDP-star luminescence | alkaline phosphatase, intestinal [Bos taurus] | purified bovine IAP, 30 min; stronger effect = higher value; fold of DMSO-control signal, blank-subtracted | activation factor at 20 µM | 200,000 compounds, 0.17% hits | AID 1016, 2008;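 active = activation factor of 2 or more at 20 µM, a signal rise over negative controls twice the positive control's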
# hIAP act – human IAP activators, primary screen, biochemical, luminescence, uHTS. Intestinal-type alkaline phosphatase (Homo sapiens), P09923. purified human IAP, CDP-Star luminescence, 30 min; stronger effect = higher value; 1 = vehicle-only enzyme, 0 = enzyme-free background. activation factor at 10 µM. 330,000 compounds, 0.16% hits. AID 2524, 2010;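 active = activation factor of the enzyme at least 2-fold when tested at 20 µM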
# mIAP inh confirm – inhibitors of mouse IAP, confirmation, biochemical, luminescence, single concentration; shares compounds with mIAP inh; purified mouse IAP, CDP-Star luminescence, 30 min; inhibition, % at 10 µM; 11,000 compounds, 4.7% hits;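 active = inhibition of at least 40% at 10 µM in either of the two replicates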;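 also: plate controls were DMSO wells with enzyme for no effect and buffer wells lacking enzyme for full effect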
# An asterisk follows results filed as active; i = inactive; / = not tested or not shown; ! = a repeat was not active. Most compounds without a hit are left out; they make up all but 0.72% or so of the library.
SMILES,hIAP block,bIAP inhibitor,mIAP activ,mIAP inh,bIAP act,hIAP act,mIAP inh confirm
CCC(C)(C)NC(=O)C(c1cccc(OC)c1)N(C(=O)c1ccn[nH]1)c1cccc(OC)c1 (stereo not drawn),-59.9,26.8,1.17,-16.5,0.7,1.6,/
O=c1c(OC2OC(CO)C(O)C(O)C2OC2OC(CO)C(O)C(O)C2O)c(-c2ccc(O)cc2)oc2cc(O)cc(O)c12 (stereo not drawn),-11.2,/,0.567,43.3*,/,1.11,55.4*
Nc1nnc(CC(=O)N/N=C/c2cc([N+](=O)[O-])cc(Br)c2O)s1,-9.2,-18.6,0.525,47.5*,1.2,1.09,46.5*
Cc1[nH]c2ccc(C(=O)NCc3ccccn3)cc2c1C,-21.4,/,0.963,3.7,/,1.21,/
COc1ccc2c(c1OC)C(=O)N(c1cccc(NC(C)=O)c1)C2,-6.9,/,0.958,4.2,/,1.07,/
Cc1cccc(N(Cc2ccccc2)C(=O)c2cc(S(=O)(=O)N3CCOCC3)ccc2Cl)c1,16.1,/,1.03,-3.3,/,0.839,/
O=C(c1ccc2c(c1)OCO2)[C@@H]1[C@@H]2C(=O)N(C3CCCCC3)C(=O)[C@@H]2C2c3ccccc3C=CN21 (stereo partly drawn),/,2.2,/,/,1,/,/
NS(=O)(=O)c1cccc(C(=O)NC2CCSc3ccccc32)c1 (stereo not drawn),4.9,/,1.21,-21.2,/,0.951,/
CCCCOc1ccccc1C(=O)NNC(=S)NC(=O)c1ccccc1[N+](=O)[O-],-12.3,/,0.79,21.0,/,1.12,/
C#CCOCCOCCOCCNc1nc(N2CCN(C(=O)CCCCCCCCCCNC(=O)[C@H]([C@@H](C)CC)n3cc(CCCCN=C(N)N)nn3)CC2)nc(N2CCN(C(=O)CCCCCCCCCCNC(=O)[C@H](CO)n3cc(CCCCCN)nn3)CC2)n1,-38.0,/,6.36*,i,/,1.38,i
S=C(NCCCc1ccccc1)Nc1ccccc1,-13.1,/,1.18,-17.9,/,1.13,/
COc1cc(OC)nc(Oc2cc(C=O)ccc2OC)n1,3.7,/,0.986,1.4,/,0.963,/
CC(C)OC(=O)NCCOC(=O)Nc1cccc(Cl)c1,-9.0,13.9,2.03*,-103.1,0.9,1.09,-111.7
CC(=O)NN1C(=O)/C(=C/c2ccc(Br)o2)SC1=S,-2.6,17.2,0.328,67.2*,0.8,1.03,74.9*
Cc1c(C)c2cc(Cl)c(OCC(=O)NC3CC(C)(C)NC(C)(C)C3)cc2oc1=O,7.3,/,0.986,1.4,/,0.927,/
CC[C@H](C)[C@@H](C(=O)NCCCCCCCCCCC(=O)N1CCN(C(=O)OC(C)(C)C)CC1)n1cc(CCCCN=C(NC(=O)OC(C)(C)C)NC(=O)OC(C)(C)C)nn1,6.1,/,2.25*,-125.4,/,0.939,-128.5
Cn1c(=O)c2c(nc(N/N=C/c3ccc(OC(=O)c4ccco4)cc3)n2Cc2ccccc2)n(C)c1=O,-64.9,9.1,1.08,-8.1,0.9,1.65,/
CSc1ccc(C(=O)C2CCCN(C(=O)c3ccc4c(c3)no[n+]4[O-])C2)cc1 (stereo not drawn),14.8,/,0.862,13.8,/,0.852,/
O=C(NCc1ccncc1)c1cn(-c2ccccc2)nc1-c1cccnc1,6.9,-31.3,1.22,-22.0,1.3,0.931,/
NS(=O)(=O)c1cc(C(=O)N=Nc2c(O)[nH]c3ccccc23)ccc1Cl,14.0,/,0.535,46.5*,/,0.86,48.0*
Cc1cc(/C=C2\SC(=S)NC2=O)c(C)n1-c1ccc(O)cc1,11.8,/,0.273,72.7*,/,0.882,70.8*
COc1ccc(NC(=S)NCCC(c2ccccc2)c2ccccc2)c(OC)c1,-2.2,-38.2,1.77,-76.9,1.4,1.02,/
CC(Oc1ccccc1)C(=O)Nc1ccc(F)c(S(=O)(=O)N2CCOCC2)c1 (stereo not drawn),-0.7,/,0.865,13.5,/,1.01,/
Nc1ncc2c(n1)-c1ccoc1CC2,10.1,/,0.59,41.0*,/,0.899,56.2*
O=C(Cc1ccc(Cl)cc1)NNC(=O)C1CC=CCC1C(=O)O (stereo not drawn),-15.5,/,0.925,7.5,/,1.16,/
SMILES,hIAP block,bIAP inhibitor,mIAP activ,mIAP inh,bIAP act,hIAP act,mIAP inh confirm
C#CCOCCOCCOCCNc1nc(N2CCN(C(=O)Cn3cc(CCCN=C(N)N)nn3)CC2)nc(N2CCN(C(=O)[C@H]([C@@H](C)CC)n3cc(CCCCN)nn3)CC2)n1,8.4,/,1.06,-6.4,/,0.916,/
Cc1nc2ccccc2c(=O)n1/N=C/c1ccc(O)c(O)c1O,0.7,/,0.433,56.7*,/,0.993,80.6*
Cc1ccc(C)c(CN2CCC(CNC(=O)CCc3nnc4ccc(N5CCCCC5)nn34)CC2)c1,4.9,/,1,-0.1,/,0.951,/
CCOP(=O)(OCC)C(NC(=O)Nc1ccc(C)c(Cl)c1)c1ccccc1 (stereo not drawn),8.4,-5.5,3.37*,-237.1,1.1,0.916,-158.7
Cc1cc(NC(=O)Nc2ccc(Cl)c(Cl)c2)n(-c2ccccc2)n1,-54.7,/,4.27*,-326.8,/,1.55,-178.6
Oc1cc(O)c2c(c1)O[C@H](c1ccc(O)c(O)c1)[C@@H](O)C2,28.4,/,0.225,77.5*,/,0.716,78.0*
O=c1oc(/C=C/c2ccco2)nc2sc3c(c12)CCC3,-10.1,14.4,0.373,62.7*,0.9,1.1,61.9*
O=C(Nc1cccc(-c2cccc(Cl)c2)c1)C1CCN(Cc2ccc(CO)o2)CC1,-11.6,/,3.96*,-295.6,/,1.12,-161.0
CCN1C(=O)/C(=C2\SC(=S)N(NC(=O)c3ccccc3O)C2=O)c2ccccc21,-75.1,/,0.489,51.1*,/,1.75,47.3*

# Screens as filed in PubChem.
